Data as given in ChEMBL document CHEMBL4808168, “The Discovery of Two Novel Classes of 5,5-Bicyclic Nucleoside-Derived PRMT5 Inhibitors for the Treatment of Cancer” (J Med Chem, 2021).
Values after ≈ are worked out from the molar mass of the structure shown.

How the values were obtained:
[1] = biological target: Protein arginine N-methyltransferase 5 (Homo sapiens, UniProt O14744); assay: Inhibition of PRMT5 (unknown origin) assessed as inhibition of symmetric dimethylation of arginine incubated for 3 days by fluorescence based cellular target engagement assay
Procedure, shortened: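 MCF-7 cells (4000/well, collagen-coated plates) in EMEM with 0.01 mg/mL insulin and 10% FBS; 10-point 1:3 titration from 10,000 nM; 3 days at 37 °C/5% CO2; fixed, permeabilized, anti-SDMA antibody, then Alexa488 anti-rabbit IgG plus Hoechst; nuclear fluorescence by high-content imaging versus DMSO; EC50 by four-parameter robust fit.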

Z-138 [2] = assay: Antiproliferative activity against human Z138 cells incubated for 10 days by cell titer-glo assay; type: functional, cell-based; conditions: Z-138, 240 h
[3] = Plasma clearance in rat; type: ADME
[4] = Unbound clearance in rat; type: ADME; conditions: in vivo
[5] = Unbound volume of distribution in rat; type: ADME; conditions: in vivo
[6] = MRT in rat; type: ADME; conditions: in vivo
[7] = Oral bioavailability in rat; type: ADME, organism-based; conditions: in vivo
[8] = Solubility of the compound in […] at pH 2 at 200 uM incubated for 24 hrs by UV-vis detection based HPLC analysis; type: physicochemical
Procedure, shortened: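 10 mM DMSO stock added to 10 mM potassium phosphate buffer at pH 2 or pH 7, or FaSSIF pH 6.5, to 200 μM total; 24 h equilibration, filtration, then reverse-phase HPLC with UV–vis detection.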

[9] = Solubility of the compound in FaSSIF at pH 7 at 200 uM incubated for 24 hrs by UV-vis detection based HPLC analysis; type: physicochemical
[10] = Unbound clearance in dog; type: ADME, Canis lupus familiaris; conditions: in vivo
[11] = Unbound volume of distribution in dog; type: ADME, Canis lupus familiaris; conditions: in vivo
[12] = MRT in dog; type: ADME, Canis lupus familiaris; conditions: in vivo
[13] = Oral bioavailability in dog; type: ADME, organism-based, Canis lupus familiaris; conditions: in vivo
Z-138 [14] = assay: Antitumor activity against human Z138 cells implanted in CB17.SCID mouse assessed as tumor growth inhibition at 60 mg/kg, po bid measured at 13 days relative to control; type: functional; conditions: Z-138, po, 312 h, time 13 day, read-out: TGI
Z-138 [15] = assay: Antitumor activity against human Z138 cells implanted in CB17.SCID mouse assessed as tumor growth inhibition at 30 mg/kg, po bid measured at 13 days relative to control; type: functional; conditions: Z-138, po, 312 h, time 13 day, read-out: TGI
Z-138 [16] = assay: Antitumor activity against human Z138 cells implanted in CB17.SCID mouse assessed as tumor growth inhibition at […] measured at 13 days relative to control; type: functional; conditions: Z-138, po, 312 h, time 13 day, read-out: TGI
Z-138 [17] = assay: Antitumor activity against human Z138 cells implanted in CB17.SCID mouse assessed as […] at 5 mg/kg, po bid measured at 13 days relative to control; type: functional; conditions: Z-138, po, 312 h, time 13 day, read-out: TGI
Procedure, shortened: (§1)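 Female CB17.SCID mice implanted subcutaneously with 5 × 10⁶ Z138 cells; dosing began at about 100 mm³, n = 10 per group; daily PO at 10, 30 or 60 mpk QD or 5 mpk BID in 0.5% methylcellulose; tumor volume (L × W²)/2 and body weight twice weekly; %TGI at day 13 from change in tumor volume versus vehicle.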

[18] = Toxicity in CB17.SCID mouse implanted with human Z138 cells assessed as body weight change at 10 to 60 mg/kg, po bid measured up, to 14 days relative to control; type: organism-based; conditions: in vivo, 336 h, in the assay text read “po qd” for “po bid”, dose 10-60 mg/kg, time 14 day; procedure, shortened: as §1
CYP3A4 = CYP3A4 (Homo sapiens, UniProt P08684); assay: Ratio of IC50 for time dependent inhibition of CYP3A4 (unknown origin) in absence of NADPH to IC50 for time dependent inhibition of CYP3A4 (unknown origin) in presence of NADPH; conditions: read-out: Ratio IC50
CYP3A4, sequence (P08684 whole entry): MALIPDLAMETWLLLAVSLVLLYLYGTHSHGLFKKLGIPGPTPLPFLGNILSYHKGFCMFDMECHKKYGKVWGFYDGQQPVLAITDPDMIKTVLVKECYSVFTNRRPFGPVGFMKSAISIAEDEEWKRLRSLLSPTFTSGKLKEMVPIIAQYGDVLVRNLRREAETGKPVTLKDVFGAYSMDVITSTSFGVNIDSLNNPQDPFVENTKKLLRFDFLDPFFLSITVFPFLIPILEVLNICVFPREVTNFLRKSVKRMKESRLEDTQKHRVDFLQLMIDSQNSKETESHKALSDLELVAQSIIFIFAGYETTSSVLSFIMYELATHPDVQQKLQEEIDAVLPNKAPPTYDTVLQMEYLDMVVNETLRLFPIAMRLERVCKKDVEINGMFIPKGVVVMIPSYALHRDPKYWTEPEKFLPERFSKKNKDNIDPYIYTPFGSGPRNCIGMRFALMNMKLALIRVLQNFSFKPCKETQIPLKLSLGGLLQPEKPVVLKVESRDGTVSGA

Protein arginine N-methyltransferase 5, sequence (O14744 whole entry): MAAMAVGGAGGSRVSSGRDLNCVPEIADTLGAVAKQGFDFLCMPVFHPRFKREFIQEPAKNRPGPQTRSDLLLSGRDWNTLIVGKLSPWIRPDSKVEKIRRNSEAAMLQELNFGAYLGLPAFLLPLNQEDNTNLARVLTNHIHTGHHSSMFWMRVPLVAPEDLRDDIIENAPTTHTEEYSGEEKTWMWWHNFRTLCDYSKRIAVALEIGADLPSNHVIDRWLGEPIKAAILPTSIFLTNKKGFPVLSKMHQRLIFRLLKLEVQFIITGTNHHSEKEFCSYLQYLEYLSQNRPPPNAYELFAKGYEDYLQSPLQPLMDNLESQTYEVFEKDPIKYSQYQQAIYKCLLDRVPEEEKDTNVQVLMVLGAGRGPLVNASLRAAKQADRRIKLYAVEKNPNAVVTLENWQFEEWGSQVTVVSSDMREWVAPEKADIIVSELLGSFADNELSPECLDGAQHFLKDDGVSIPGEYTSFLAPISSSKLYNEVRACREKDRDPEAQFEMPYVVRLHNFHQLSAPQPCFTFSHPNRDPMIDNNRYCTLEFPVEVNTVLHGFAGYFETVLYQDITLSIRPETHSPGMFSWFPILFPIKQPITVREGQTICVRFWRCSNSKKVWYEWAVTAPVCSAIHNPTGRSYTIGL

SMILES: Cc1nc(N)c2ccn([C@@H]3C[C@@H]4[C@H](Cc5ccc6cc(F)c(N)nc6c5)CC[C@]4(O)[C@H]3O)c2n1
- EC50 [1]: 1.5 nM
- EC50 (Z-138 [2]): 4.1 nM
- clearance [3]: 9 mL/min/kg
- CL free [4]: 789 mL/min/kg
- Vdu [5]: 150 L/kg
- MRT [6]: 3.2 h
- bioavailability [7]: 17%
- solubility at 24 h, 200 µM [8]: 149 µM (≈ 68.9 µg/mL)
- solubility at 24 h, 200 µM [9]: 123 µM (≈ 56.9 µg/mL)

SMILES: Cc1ncnc2c1ccn2[C@@H]1C[C@@H]2[C@H](Cc3ccc4cc(F)c(N)nc4c3)CC[C@]2(O)[C@H]1O
- EC50 [1]: 0.89 nM
- EC50 (Z-138 [2]): 3.5 nM
- clearance [3]: 24 mL/min/kg
- CL free [4]: 374 mL/min/kg
- Vdu [5]: 33 L/kg
- MRT [6]: 1.3 h
- bioavailability [7]: 77%
- solubility at 24 h, 200 µM [8]: 157 µM (≈ 70.3 µg/mL)
- solubility at 24 h, 200 µM [9]: 94 µM (≈ 42.1 µg/mL)

SMILES: Nc1nc2cc(C[C@@H]3CC[C@@]4(O)[C@@H]3C[C@@H](n3cc(F)c5c(N)ncnc53)[C@@H]4O)ccc2cc1F
- EC50 [1]: 0.74 nM
- EC50 (Z-138 [2]): 2.3 nM
- clearance [3]: 25 mL/min/kg
- CL free [4]: 1476 mL/min/kg
- Vdu [5]: 29 L/kg
- MRT [6]: 1.3 h
- bioavailability [7]: 19%
- solubility at 24 h, 200 µM [8]: 164 µM (≈ 76.5 µg/mL)
- solubility at 24 h, 200 µM [9]: 121 µM (≈ 56.4 µg/mL)

SMILES: Nc1nc2cc(C[C@@H]3CC[C@@]4(O)[C@@H]3C[C@@H](n3cc(F)c5c(N)ncnc53)[C@@H]4O)cc(F)c2cc1F
- EC50 [1]: 0.84 nM
- EC50 (Z-138 [2]): 5.8 nM
- clearance [3]: 14 mL/min/kg
- CL free [4]: 368 mL/min/kg
- Vdu [5]: 54 L/kg
- MRT [6]: 2.5 h
- bioavailability [7]: 24%
- solubility at 24 h, 200 µM [8]: 190 µM (≈ 92.1 µg/mL)
- solubility at 24 h, 200 µM [9]: 25 µM (≈ 12.1 µg/mL)
- CL free [10]: 72 mL/min/kg
- Vdu [11]: 43 L/kg
- MRT [12]: 9.9 h
- bioavailability [13]: 45%

SMILES: Cc1ncnc2c1ccn2[C@@H]1O[C@@H]2[C@@H](Oc3ccc4cc(Br)c(N)nc4c3)CC[C@]2(O)[C@H]1O
- EC50 [1]: 4.7 nM
- EC50 (Z-138 [2]): 17 nM
- clearance [3]: 4 mL/min/kg
- CL free [4]: 1444 mL/min/kg
- Vdu [5]: 139 L/kg
- MRT [6]: 1.6 h
- bioavailability [7]: 42%
- solubility at 24 h, 200 µM [8]: 161 µM (≈ 82.5 µg/mL)
- solubility at 24 h, 200 µM [9]: < 1 µM
- CL free [10]: 329 mL/min/kg
- Vdu [11]: 93 L/kg
- MRT [12]: 4.6 h
- bioavailability [13]: 44%
- inhibition in vivo at 60 mg/kg (Z-138 [14]): 71%
- inhibition in vivo at 30 mg/kg (Z-138 [15]): 76%
- inhibition in vivo (Z-138 [16]): 45%
- inhibition in vivo at 5 mg/kg (Z-138 [17]): 33%
- Activity [18]: Non-Toxic
- IC50 shift (CYP3A4): > 2.4

SMILES: Cc1cn([C@@H]2C[C@@H]3[C@H](Cc4ccc5cc(F)c(N)nc5c4)CC[C@]3(O)[C@H]2O)c2ncnc(N)c12
- EC50 [1]: 0.97 nM
- EC50 (Z-138 [2]): 3.7 nM
- clearance [3]: 38 mL/min/kg
- CL free [4]: 788 mL/min/kg
- Vdu [5]: 50 L/kg
- MRT [6]: 1.1 h
- bioavailability [7]: 10%
- solubility at 24 h, 200 µM [8]: 146 µM (≈ 67.5 µg/mL)
- solubility at 24 h, 200 µM [9]: 66 µM (≈ 30.5 µg/mL)
